The target of one series is PDE9A2 (Homo sapiens, UniProt O76083). The experiment in a line: In vitro bioassay for inhibition of PDE9. Format: biochemical. The note with it: for IC50: IC50 against PDE9, mean of three independent determinations.
Series [1] in a line: In vitro cell viability assay. Format: cell-based. As to conditions: human, SH-SY5Y cells. The procedure, abridged: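 SH-SY5Y cells seeded at 5 × 10^3 per well and allowed 24 h before test compound addition at 10, 20, 40, 60, 80 and 100 μmol/L. After 48 h exposure, MTT was added for 4 h at 37 °C. Formazan was dissolved in DMSO, and absorbance was read at 570 nm.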

Values joined by “and” are separate entries in the source; they are usually repeats but may differ in a detail not shown here. Identical values can stand only once.

For orientation: IC50 means the concentration needed to halve the response being measured. As a reminder, the viability is the share of living cells, or the viability signal relative to a control. Read a high viability as better survival.

Chain of PDE9A2 (O76083 1-533 isoform O76083-2): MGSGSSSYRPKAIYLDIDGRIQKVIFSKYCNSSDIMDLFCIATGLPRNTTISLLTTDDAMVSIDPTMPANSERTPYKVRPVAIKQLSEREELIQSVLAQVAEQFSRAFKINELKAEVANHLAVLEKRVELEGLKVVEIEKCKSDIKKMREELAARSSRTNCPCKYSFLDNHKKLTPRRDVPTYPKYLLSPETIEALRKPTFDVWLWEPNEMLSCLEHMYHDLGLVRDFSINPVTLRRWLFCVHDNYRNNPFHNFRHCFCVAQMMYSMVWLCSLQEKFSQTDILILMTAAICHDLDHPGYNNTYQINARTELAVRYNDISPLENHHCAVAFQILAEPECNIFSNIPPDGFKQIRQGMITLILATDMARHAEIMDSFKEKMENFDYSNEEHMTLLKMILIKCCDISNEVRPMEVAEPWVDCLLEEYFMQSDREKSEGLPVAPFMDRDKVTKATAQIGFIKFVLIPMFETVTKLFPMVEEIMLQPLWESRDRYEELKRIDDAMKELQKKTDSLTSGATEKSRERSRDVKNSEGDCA

Turning to `C[C@@H](COc1ccc(CC2SC(=O)NC2=O)cc1)Nc1nc2c(cnn2C2CCCC2)c(=O)[nH]1` (stereo partly drawn) [Compound 15, 5-(4-((S)-2-((1-Cyclopentyl-4-oxo-4,5-dihydro-1H-pyrazolo[3,4-d]pyrimidin-6-yl)amino)propoxy)benzyl)thiazolidine-2,4-dione], 98 nM corresponded to half-maximal inhibition against PDE9A2 (IC50).

Take `COc1cc(CC2SC(=O)NC2=O)cc(F)c1OCCNc1nc2c(cnn2C2CCCC2)c(=O)[nH]1` (centres unmarked) [Compound 14c, 5-(4-(2-((1-Cyclopentyl-4-oxo-4,5-dihydro-1H-pyrazolo[3,4-d]pyrimidin-6-yl)amino)ethoxy)-3-fluoro-5-methoxybenzyl)thiazolidine-2,4-dione]: the IC50 on PDE9A2 is < 5 nM and 4.2 nM. In series [1], the viability at 48 h, 40 μmol/L was 93% and the viability at 48 h, 100 μmol/L came to 62%.

For `O=C1NC(=O)C(Cc2ccc(OCCNc3nc4c(cnn4C4CCCC4)c(=O)[nH]3)c(F)c2)S1` (centres unmarked) [Compound 14a, 5-(4-(2-((1-Cyclopentyl-4-oxo-4,5-dihydro-1H-pyrazolo[3,4-d]pyrimidin-6-yl)amino)ethoxy)-3-fluorobenzyl)thiazolidine-2,4-dione], the IC50 against PDE9A2 is < 5 nM and 3.5 nM. In series [1], this compound showed a viability at 48 h, 40 μmol/L of 82% and a viability at 48 h, 100 μmol/L of 52%.

Regarding `CN(CCOc1ccc(CC2SC(=O)NC2=O)cc1)c1ccccn1` (centres unmarked) [Rosiglitazone, reference compound], on PDE9A2 (at the concentration of 5 mmol/L), the “inhibition against PDE9A” value is “no inhibition”.

For the compound `O=C1NC(=O)/C(=C/c2ccc(OCCNc3nc4c(cnn4C4CCCC4)c(=O)[nH]3)c(F)c2)S1` [Compound 11a, (Z)-5-(4-(2-((1-Cyclopentyl-4-oxo-4,5-dihydro-1H-pyrazolo[3,4-d]pyrimidin-6-yl)amino)ethoxy)-3-fluorobenzylidene)thiazolidine-2,4-dione], the IC50 on PDE9A2 was < 5 nM. Moreover, at PDE9A2 (vs PF-04447943), the “fold more potent than PF-04447943 (PDE9 IC50)” value was determined as 8 fold. In addition, the “fold increase of IC50 potency compared with compound 5b” value on PDE9A2 (vs compound 5b) was 20 fold. For the same compound, in series [1], the viability at 48 h, 40 μmol/L was 55% and the viability at 48 h, 100 μmol/L was found to be 34%.

For `COc1cc(/C=C2\SC(=O)NC2=O)cc(F)c1OCCNc1nc2c(cnn2C2CCCC2)c(=O)[nH]1` [Compound 11c, (Z)-5-(4-(2-((1-Cyclopentyl-4-oxo-4,5-dihydro-1H-pyrazolo[3,4-d]pyrimidin-6-yl)amino)ethoxy)-3-fluoro-5-methoxybenzylidene)thiazolidine-2,4-dione], at PDE9A2, the IC50 was < 5 nM and 3.3 nM. In series [1], this compound displayed a viability at 48 h, 40 μmol/L of 84% and a viability at 48 h, 100 μmol/L of 57%.

`COc1cc(/C=C2\SC(=O)NC2=O)ccc1OCCNc1nc2c(cnn2C2CCCC2)c(=O)[nH]1` [Compound 11d, (Z)-5-(4-(2-((1-Cyclopentyl-4-oxo-4,5-dihydro-1H-pyrazolo[3,4-d]pyrimidin-6-yl)amino)ethoxy)-3-methoxybenzylidene)thiazolidine-2,4-dione]: the IC50 on PDE9A2 turned out to be 76 nM.

The record behind these values is paper PMC6089849 (Acta Pharmaceutica Sinica. B, 2018).
